In the library only some 3% were active in any assay of this set; here they are far more common.
S1P3 ag: human S1P3 receptor agonists, primary screen, cell-based, primary and confirmation, NFAT-BLA reporter | Sphingosine 1-phosphate receptor 3 (Homo sapiens), Q99500 | S1P3 NFAT-BLA reporter cells, agonism, FRET ratio; relative to 1 µM S1P, basal subtracted | activation, % at 4.5 µM | hit rate 0.1% among 60,000 | AID 373, 2006;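 active means activation above the screen-wide mean plus 3 SD, cut at about 4.5% in these data, passing the limit was not always enough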
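Material: Human S1P3 NFAT-BLA reporter CHO cells | Incubation: Overnight plating, 4 h compound 37 °C, 2 h substrate RT | Signal: FRET β-lactamase substrate fluorescence, excitation 405 nm, 460/535 nm emission ratio, background-subtracted | Compound: 4.5 µM final, single dose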
S1P1 ag-PAM: S1P1 agonists and agonism potentiators, primary screen, cell-based, primary and confirmation screens, CRE-bla reporter; Sphingosine 1-phosphate receptor 1 (Homo sapiens), P21453; S1P1 CRE-bla cells, forskolin, beta-lactamase FRET, potentiator mode; S1P1 agonist co-added at EC20, 2 nM; 100% = saturating reference agonist, 0% = basal; activation, % at 9.5 µM; hit rate 0.57% among 56,000;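 active means activation above a cutoff set at the mean activation of all tested compounds plus 3 SD, cut at about 54% in these data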;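 further: forskolin at 4 µM as EC80 and the EC20 agonist is SEW2871; 100% = SEW2871 at its EC100 plus forskolin at EC80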
5HT1E antag: 5-HT1E receptor antagonists, primary screen, cell-based, HTS; CHO 5-HT1E Ga15 NFAT-bla reporter, FRET, antagonist; inhibition, % at 6 µM; hit rate 0.99% among 65,000;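 active means inhibition above a set limit, the mean inhibition across every tested compound plus 3 SD, cut at about 29% in these data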;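 further: signal is the 460 over 535 nm emission ratio of beta-lactamase substrate; 0% = agonist plus DMSO wells and 100% = wells without agonist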
Target sequence (P28566 whole entry, looked up): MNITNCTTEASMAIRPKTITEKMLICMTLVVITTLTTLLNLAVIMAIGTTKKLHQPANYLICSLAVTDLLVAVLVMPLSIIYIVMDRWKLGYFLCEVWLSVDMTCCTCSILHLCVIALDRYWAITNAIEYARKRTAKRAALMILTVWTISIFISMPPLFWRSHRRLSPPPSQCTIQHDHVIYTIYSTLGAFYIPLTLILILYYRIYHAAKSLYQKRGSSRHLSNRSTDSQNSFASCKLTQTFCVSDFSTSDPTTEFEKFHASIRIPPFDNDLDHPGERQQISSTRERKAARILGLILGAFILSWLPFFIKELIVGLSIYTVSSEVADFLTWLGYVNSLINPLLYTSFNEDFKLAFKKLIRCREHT
HTR1E agonist: 5-HT1E receptor agonists, primary screen, cell-based, HTS; CHO 5-HT1E Ga15 NFAT-bla reporter, FRET; 0% DMSO wells, 100% control agonist wells; activation, % at 6 µM; hit rate 0.69% among 65,000; AID 574, 2007;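 active means activation above a set limit, the screen-wide mean activation plus 3 SD, cut at about 8.5% in these data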;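 further: 100% = positive control agonist at 1 µM giving full maximal response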
HTR1A agonist: human 5-HT1a receptor agonists, primary screen, cell-based, CHO, Ga15 NFAT-bla reporter. CHO 5-HT1a Ga15 NFAT-bla reporter, FRET ratio; 0% basal, 100% maximal reference agonist. activation, % at 10 µM. hit rate 0.56% among 65,000. AID 567, 2006;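 active means activation above the screen-wide mean activation plus 3 SD, cut at about 19% in these data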;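 further: 0% = DMSO wells and 100% = 5-CT at EC100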
5HT1a antag: human 5-HT1a receptor antagonists, primary screen, cell-based, CHO, Ga15 NFAT-bla reporter | AID 612, 2007 | CHO 5-HT1a Ga15 NFAT-bla reporter, antagonist mode | inhibition, % at 10 µM | hit rate 0.68% among 62,000;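 active means inhibition above the mean of all tested compounds plus 3 SD, cut at about 43% in these data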;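 further: receptor stimulated by 5-CT agonist at 100 nM near EC80; beta-lactamase reporter measured by ratiometric fluorescence of a cleavable substrate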
Active calls of the source: *; / = not tested or not shown.

SMILES	S1P3 ag	S1P1 ag-PAM	5HT1E antag	HTR1E agonist	HTR1A agonist	5HT1a antag
CC1(C)CC(=O)C2=C(C1)OC(=O)C2(NC(=O)c1cccs1)C(F)(F)F (centres undefined)	0	1	4	-1	-1	-2
COc1ccc(-c2nn3c(-c4cccc(C)c4)nnc3s2)cc1OC	0	-68	18	2	3	-19
O=C1N(CN2CCN(c3cccc(Cl)c3)CC2)c2ccccc2C12OCCCO2	2	19	7	24*	2	10
COC(=O)c1cc(Br)c(=O)n(CC(C)C)c1	-1	-1	-5	9.5*	0	0
Cc1cc(N2CCN(S(=O)(=O)c3ccc4c(c3)OCCO4)CC2)n2ncnc2n1	1	-35	25	1	0	-20
CCC(=O)Nc1cc(C)c(NC(=O)c2ccccc2OC)cn1	0	0	-2	14*	-2	-16
COCCCn1c(=N)c(C(=O)NCC2CCCO2)cc2c(=O)n3ccccc3nc21 (centres undefined)	2	-25	-3	6	21*	-19
COc1nc(OC)nc(N2CCC(C(=O)Nc3cccc4c3CCCC4)CC2)n1	0	-2	1	0	22*	0
CCOc1cc(-c2nc(-c3ccc(OC)cc3)no2)cc(OCC)c1OCC	0	0	-12	0	1	-12
Cc1cc(C(=O)NCCN2CCN(c3cccc(Cl)c3)CC2)n(-c2ccccc2)n1	-2	-2	-4	2	31*	24
COc1ccc(-c2nn(C)c(=O)c3ccccc23)cc1NC(=O)Cn1nc(C)c2ccccc2c1=O	0	11	38*	1	0	16
Cc1[nH]nc2c1C(C(C)C)C(C#N)=C(N)O2 (centres undefined)	0	-2	0	0	-6	12
COc1ccc(NC(=O)CN(c2ccc(C)cc2)S(=O)(=O)c2c(C)nn(C)c2C)cc1OC	0	5	6	0	0	-3
CCOC(=O)CS(=O)(=O)c1nc(-c2ccc(F)cc2)cc(C(F)(F)F)n1	-2	-34	82*	3	-10	102*
O=C1C2CC=C(Cl)CC2C(=O)N1CN(Cc1ccco1)CN1C(=O)C2CC=C(Cl)CC2C1=O (centres undefined)	-1	-32	-5	0	-2	-8
COC(=O)/C(=C1/Oc2cc(C)oc(=O)c2S1)C(F)(F)F	-9	48	78*	0	-1	/
O=C(c1cc(-c2ccccc2)on1)N1CCN(C(=O)c2ccco2)CC1	0	-26	-3	0	-4	7
COc1ccc(OC)c(Nc2cc(-c3ccccc3)nc(N)n2)c1	-2	-38	70*	-1	-4	63*
CCCn1c(=O)c2ccccc2n2c(SCN3C(=O)c4ccccc4C3=O)nnc12	-1	-18	1	0	-2	11
COc1ccc(C2C=C(c3cccs3)Nc3nc(CCCO)nn32)cc1 (centres undefined)	0	27	37*	-1	-5	28
Cc1cccc(OCc2nc(C#N)c(NCc3ccc4c(c3)OCO4)o2)c1	/	/	6	0	-1	43*
Nc1nnc(SCc2ccccc2F)n1-c1ccccc1	-2	2	-4	0	-1	-10
CC(=O)N(C)c1ccc(NS(=O)(=O)Cc2ccccc2)cc1	-1	6	1	0	69*	-7
c1cc(-c2nnc3sc(C4CCCCC4)nn23)ccn1	0	21	2	17*	2	/
O=C1CSC(c2ccccc2F)N1c1cc(Cl)ccc1O (centres undefined)	0	8	30*	-1	-2	8
CCN(CC)CCOC(=O)c1cccc(Br)c1	-1	18	1	11*	0	14
